In PubChem BioAssay AID1381 (University of Pittsburgh Molecular Library Screening Center, 2008):
Screen size: about 220,000 compounds; about 1,000 (0.45%) were called active.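 The calls were made as follows: active = plate z-score of nuclear minus cytoplasmic receptor signal below a set negative limit, without overly bright fluorescence or cell loss (cut at about -3.5 in these data, passing the limit was not always enough); inactive = the rest, inconclusive results apart.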 This excerpt belongs to a sample that is enriched for actives.

Test: inhibitors of GR-EGFP nuclear translocation, primary screen, dynein cargo transport inhibitor project, imaging, high-content, 3617.4 mouse cells (AID 1381)
Settings: stimulated with dexamethasone, 1 µM
Outline: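 Buffer or medium: tet-free, stripped-serum medium; reagent: dexamethasone at 1.0 µM final, 30 min; incubation: 48 h induction, 1 h compound, 30 min dex at 37 °C; measured by: formaldehyde fixation, Hoechst nuclear stain, 10x automated fluorescence imaging; read-out: nuclear-to-cytoplasmic GR-EGFP distribution per well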

[1] = measured here: cell count per field, at 20 µM
[2] = measured here: cytoplasmic GR-EGFP intensity, at 20 µM, stronger effect = higher value
[3] = measured here: nuclear GR-EGFP intensity, at 20 µM, stronger effect = lower value
[4] = measured here: cell count per field, at 50 µM
[5] = measured here: cytoplasmic GR-EGFP intensity, at 50 µM, stronger effect = higher value
[6] = measured here: nuclear GR-EGFP intensity, at 50 µM, stronger effect = lower value

| SMILES | z-score (at 20 µM, stronger effect = lower value) | z-score [1] | z-score [2] | z-score [3] | z-score (at 50 µM, stronger effect = lower value) | z-score [4] | z-score [5] | z-score [6] |
| --- | --- | --- | --- | --- | --- | --- | --- | --- |
| COC(=O)c1cc(C(=O)N(Cc2ccccc2)c2ccccn2)cc([N+](=O)[O-])c1 | -0.154 (inactive) | -0.0688 | -0.223 | -0.31 |  |  |  |  |
| O=C(CSc1nnc(-c2cccnc2)n1Cc1ccco1)c1ccc(Cl)cc1 | -0.358 (inactive) | -0.0648 | -0.209 | -0.055 |  |  |  |  |
| C/C(=N\NC(=O)c1nc(C)cc(C)n1)c1ccccc1 | 1.7 (inactive) | -1.78 | 0.199 | 1.06 |  |  |  |  |
| CC(=O)Cn1ncc(N2CCOCC2)c(Br)c1=O | 1.61 (inactive) | -0.679 | -0.251 | 0.837 |  |  |  |  |
| O=C1c2ccccc2NC(c2ccccn2)N1NS(=O)(=O)c1ccccc1 (configuration not stated) | -1.12 (inactive) | 1.24 | -0.348 | -0.844 |  |  |  |  |
| O=C(Nc1cccc([N+](=O)[O-])c1)Nc1ccc(Cl)cn1 | 0.686 (inactive) | -0.334 | -0.0491 | 0.778 |  |  |  |  |
| CCc1ccc(/C=N/NC(=O)c2ccc(OC3CCCC3)cc2)s1 |  |  |  |  | -0.285 (inactive) | 0.0349 | -0.199 | -0.114 |
| Cc1ccc(Cn2c(C)nc3c(c2=O)c2nc4ccccc4nc2n3Cc2ccco2)cc1 |  |  |  |  | -4.55 (active) | -0.433 | 0.482 | -1.83 |
| CCN(CC)S(=O)(=O)c1ccc2c3c(cccc13)C(=O)S2 |  |  |  |  | -0.224 (inactive) | 0.583 | -0.26 | -0.962 |
| O=C(CCl)N(Cc1cccc([N+](=O)[O-])c1)c1cccc(Cl)c1 | -4.69 (active) | -1.23 | 2.38 | -2.48 |  |  |  |  |
| CC1(C)COC(c2cccn2Cc2ccccc2Cl)=N1 | -0.905 (inactive) | 0.489 | -0.115 | 0.38 |  |  |  |  |
| Cc1ccc(Cl)cc1N1CCN(C(=O)c2cccc3c(=O)c(C)c(-c4ccccc4)oc23)CC1 | -0.56 (inactive) | 0.953 | -0.179 | -0.287 |  |  |  |  |
| CCOC(=O)C1(S(=O)(=O)c2ccccc2)CCN(Cc2ccccc2)CC1 | -0.25 (inactive) | 0.352 | -0.189 | 0.556 |  |  |  |  |
| CC1=C/C(=N\S(=O)(=O)c2ccccc2)C(C(C)C)=CC1=O | -0.707 (inactive) | -0.217 | -0.313 | 0.209 |  |  |  |  |
| CCOC(=O)C(=Cc1ccccc1OC)C(=O)OCC | -5.08 (active) | 0.0073 | 1.43 | -2.52 |  |  |  |  |
| COc1cc(/C=N\NC(=O)CNC(=O)c2cccc([N+](=O)[O-])c2)ccc1O | 2.51 (inactive) | -1.15 | 0.0365 | 1.56 |  |  |  |  |
| CN1CCN(C(=O)/C(=C\c2cccs2)NC(=O)c2cccs2)CC1 | -0.757 (inactive) | 1.17 | -0.214 | -0.212 |  |  |  |  |
| O=C(O)c1ccccc1OCc1ccccc1Cl | 1.56 (inactive) | -0.166 | -0.834 | 1.06 |  |  |  |  |
| O=C(/C=C/Sc1ncn[nH]1)c1ccc(Cl)cc1 | -3.98 (active) | 0.0934 | 1.02 | -1.6 |  |  |  |  |
| COc1cc2c(cc1OC)C(C(C)C)=NC(C)(C)C2 |  |  |  |  | 1.53 (inactive) | -0.94 | -0.084 | 1.55 |
| COc1cccc(C(=O)Oc2cc(C)[nH]c(=O)c2[N+](=O)[O-])c1 | 1.66 (inactive) | -1.05 | -0.136 | 0.869 |  |  |  |  |
| O=C(CSc1ccccc1F)NC1CCS(=O)(=O)C1 (configuration not stated) | -0.432 (inactive) | 0.683 | -0.305 | 0.2 |  |  |  |  |

| SMILES | z-score (at 20 µM, stronger effect = lower value) | z-score [1] | z-score [2] | z-score [3] | z-score (at 50 µM, stronger effect = lower value) | z-score [4] | z-score [5] | z-score [6] |
| --- | --- | --- | --- | --- | --- | --- | --- | --- |
| CCc1c(SCCC(=O)O)nc2ccccc2c1C | -0.704 (inactive) | 0.903 | -0.252 | -0.0559 |  |  |  |  |
| N#CC1=C(N)Oc2c(sc3ccccc23)C1c1ccco1 (configuration not stated) | -0.943 (inactive) | 0.511 | 0.878 | 0.0658 |  |  |  |  |
| COCCn1c(C)cc(C(=O)COC(=O)/C=C/c2cccc(OC)c2)c1C | -0.49 (inactive) | 0.119 | -0.317 | -0.136 |  |  |  |  |
| COc1ccc(CCNC(=O)C(Sc2ccccn2)c2ccccc2)cc1OC (configuration not stated) | 1.23 (inactive) | -0.867 | -0.00233 | 0.852 |  |  |  |  |
| COc1ccc(-c2cc(C(F)(F)F)nc(S(C)(=O)=O)n2)cc1OC | -5.48 (active) | 0.235 | 1.61 | -2.61 |  |  |  |  |
| O=C(NCCCN1CCOCC1)c1ccc([N+](=O)[O-])cc1[N+](=O)[O-] | -0.163 (inactive) | 0.317 | -0.243 | 0.0502 |  |  |  |  |
| O=Cc1ccc(Oc2cccc(C(F)(F)F)c2)nc1 | 1.74 (inactive) | -2.12 | 0.359 | 1.33 |  |  |  |  |
| CCN(CC)C(=O)CSC1c2ccccc2C(=O)N1c1ccccc1 (configuration not stated) | 2.73 (inactive) | -1.62 | -0.173 | 0.99 |  |  |  |  |
| COc1ccc(CS(=O)/C(Cl)=C(/Cl)C(=O)Nc2ccc(OC)nc2)cc1 (configuration not stated) | -5.17 (active) | 0.13 | 3.61 | -2.19 |  |  |  |  |
| CCOc1ccc(Br)cc1S(=O)(=O)Nc1cccc(S(=O)(=O)N(CC)CC)c1 | -0.331 (inactive) | 0.488 | -0.167 | -0.464 |  |  |  |  |
| Cc1ccc(CN2CCC(N3CCC(C(=O)NCC4CCCO4)CC3)CC2)o1 (configuration not stated) | 0.0309 (inactive) | -0.115 | -0.27 | 0.507 |  |  |  |  |
| Cc1c(Cl)cccc1NC(=O)CC1SC(=NCC2CCCO2)NC1=O (configuration not stated) | -0.0448 (inactive) | -0.163 | -0.258 | 0.413 |  |  |  |  |
| CC1=C/C(=N\OS(=O)(=O)c2ccccc2)C=CC1=O |  |  |  |  | -4.5 (active) | -1.11 | 1.28 | -2.71 |
| Cc1nc(-c2ccccc2)sc1C(=O)/C=C/c1ccccc1 | -2.15 (inactive) | 0.685 | -0.0664 | -0.902 |  |  |  |  |
| O=C(NCc1ccc(F)cc1)C(c1ccccc1)N(C(=O)c1csnn1)C1CC1 (configuration not stated) | 2.29 (inactive) | -1.97 | -0.277 | 0.843 |  |  |  |  |
| Cc1nc(-c2nnc(SCC(=O)Nc3cc(C(F)(F)F)cc(C(F)(F)F)c3)n2C)cs1 | 0.49 (inactive) | -0.365 | -0.261 | 0.826 |  |  |  |  |
| O=S1(=O)CCC(NC(=S)SCc2ccccc2Br)C1 (configuration not stated) | -3.97 (active) | -0.868 | 1.57 | -1.78 |  |  |  |  |
| O=C(NCc1cccnc1)c1cccc(-c2cc3ccccc3oc2=O)c1 | -0.31 (inactive) | 0.631 | -0.22 | -0.235 |  |  |  |  |
| CC(=O)Nc1cccc([N+](=O)[O-])c1 | 0.101 (inactive) | 0.386 | -0.384 | 0.092 |  |  |  |  |
| CC(=O)c1cc(C#N)c(SCC(=O)Nc2nccs2)nc1C | 0.633 (inactive) | -0.767 | -0.205 | 1 |  |  |  |  |
| CC(C)CNc1ncnc2c1cnn2Cc1ccc(Cl)cc1 | -0.416 (inactive) | 0.999 | -0.294 | -0.416 |  |  |  |  |
